ChEMBL document CHEMBL1949525, “Boranophosphate isoster controls P2Y-receptor subtype selectivity and metabolic stability of dinucleoside polyphosphate analogues” (J Med Chem, 2012)
The source made the active and inactive calls. The calls are words filed in the database; no cut-off is given here.

Legend:
[1] = molecular target: P2Y purinoceptor 1 (Meleagris gallopavo) (UniProt P49652); experiment: Antagonist activity at turkey P2Y purinoceptor 1 expressed in human 1321N1 cells assessed as inhibition of 2-Sme-ADP-induced increase in intracellular calcium concentration by spectrofluorimetry; type: functional, cell-based
Outline: (§1)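 Fura-2-loaded 1321N1 transfectants (turkey P2Y1, human P2Y2/P2Y4, rat P2Y6) in Hepes-buffered saline, pH 7.4, at 37 °C. Analogues were tested against equimolar reference agonist: 2-MeS-ADP for P2Y1, UTP for P2Y2/4, UDP for P2Y6. Blockade of the [Ca2+]i rise was followed by dual-excitation spectrofluorometry.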

P2Y purinoceptor 2 [2] = molecular target: T1, P2Y purinoceptor 2 (Homo sapiens, UniProt P41231); experiment: Antagonist activity at human P2Y purinoceptor 2 expressed in human 1321N1 cells assessed as inhibition of UTP-induced increase in intracellular calcium concentration by spectrofluorimetry; type: functional, cell-based; outline: as §1
P2Y purinoceptor 4 = P2Y purinoceptor 4 (Homo sapiens, UniProt P51582); experiment: Antagonist activity at human P2Y purinoceptor 4 expressed in human 1321N1 cells assessed as inhibition of UTP-induced increase in intracellular calcium concentration by spectrofluorimetry; type: functional, cell-based; outline: as §1
[3] = molecular target: P2Y purinoceptor 6 (Rattus norvegicus) (UniProt Q63371); experiment: Antagonist activity at rat P2Y purinoceptor 6 expressed in human 1321N1 cells assessed as inhibition of UDP-induced increase in intracellular calcium concentration by spectrofluorimetry; type: functional, cell-based; outline: as §1
[4] = molecular target: P2Y purinoceptor 6 (Rattus norvegicus) (UniProt Q63371); experiment: Agonist activity at rat P2Y purinoceptor 6 expressed in human 1321N1 cells assessed as increase in intracellular calcium concentration at 100 uM by spectrofluorimetry; type: functional, cell-based
[5] = Selectivity ratio of EC50 for rat P2Y purinoceptor 6 receptor to EC50 for turkey P2Y purinoceptor 1 receptor
Outline: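 1321N1 astrocytoma cells lacking endogenous P2Y receptors, stably transfected with turkey P2Y1, human P2Y2, human P2Y4 or rat P2Y6, grown in DMEM with 5% FBS, penicillin/streptomycin and 500 µg/mL G-418. Fura-2-loaded cell suspensions were exposed at 37 °C in 10 mM Hepes-buffered saline, pH 7.4, with 1 mM CaCl2 and 1 mM MgCl2. Peak [Ca2+]i rise by dual-excitation spectrofluorometry across concentrations; EC50 from curve fits; three experiments on separate days per subtype.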

[6] = Stability of the compound assessed as human e-NPP1-mediated hydrolysis at pH 8.5 after 20 mins by HPLC analysis; type: ADME; settings: buffer, pH 8.5, 20 min
Outline: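 Human NPP1 preparation preincubated 3 min at 37 °C in 1 mM CaCl2, 200 mM NaCl, 10 mM KCl, 100 mM Tris, pH 8.5. Started with 0.2 mM dinucleotide solution (added volume) and stopped after 20 min in ice-cold perchloric acid. Neutralised with KOH, then NMP formation followed by HPLC. Percent substrate hydrolysed is the mean of two experiments run in triplicate.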

[7] = Stability of the compound assessed as human e-NPP3-mediated compound hydrolysis by HPLC analysis; type: ADME
[8] = Chemical stability of the compound at pH mimicking gastric juice acidity; type: physicochemical; settings: simulated gi fluid
[9] = Chemical stability of the compound at physiological conditions; type: physicochemical
[10] = molecular target: P2Y purinoceptor 1 (Meleagris gallopavo) (UniProt P49652); experiment: Agonist activity at turkey P2Y purinoceptor 1 expressed in human 1321N1 cells assessed as increase in intracellular calcium concentration at 100 uM by spectrofluorimetry; type: functional, cell-based
P2Y purinoceptor 2 [11] = molecular target: T1, P2Y purinoceptor 2; experiment: Agonist activity at human P2Y purinoceptor 2 expressed in human 1321N1 cells assessed as increase in intracellular calcium concentration at 100 uM by spectrofluorimetry; type: functional, cell-based

T1 sequence (P41231 whole entry): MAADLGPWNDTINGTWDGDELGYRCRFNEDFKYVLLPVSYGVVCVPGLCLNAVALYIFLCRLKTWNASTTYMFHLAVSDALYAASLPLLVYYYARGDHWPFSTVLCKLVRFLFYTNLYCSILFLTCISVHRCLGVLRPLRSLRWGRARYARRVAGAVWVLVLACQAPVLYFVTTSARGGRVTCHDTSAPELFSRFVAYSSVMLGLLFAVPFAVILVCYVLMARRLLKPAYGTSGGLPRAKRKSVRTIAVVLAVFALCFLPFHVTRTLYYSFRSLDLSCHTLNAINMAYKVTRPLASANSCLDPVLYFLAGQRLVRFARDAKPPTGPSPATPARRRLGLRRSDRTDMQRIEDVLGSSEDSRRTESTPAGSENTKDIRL
Chain of P2Y purinoceptor 6 (Rattus norvegicus) (Q63371 whole entry): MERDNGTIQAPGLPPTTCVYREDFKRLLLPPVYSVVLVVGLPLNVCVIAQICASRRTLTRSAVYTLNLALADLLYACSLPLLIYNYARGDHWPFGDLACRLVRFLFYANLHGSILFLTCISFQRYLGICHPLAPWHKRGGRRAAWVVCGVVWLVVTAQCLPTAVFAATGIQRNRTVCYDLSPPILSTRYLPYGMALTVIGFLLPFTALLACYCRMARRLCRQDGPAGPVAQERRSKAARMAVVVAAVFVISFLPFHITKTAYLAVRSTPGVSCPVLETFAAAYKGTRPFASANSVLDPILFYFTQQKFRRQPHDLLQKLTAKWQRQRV
Chain of P2Y purinoceptor 4 (P51582 whole entry): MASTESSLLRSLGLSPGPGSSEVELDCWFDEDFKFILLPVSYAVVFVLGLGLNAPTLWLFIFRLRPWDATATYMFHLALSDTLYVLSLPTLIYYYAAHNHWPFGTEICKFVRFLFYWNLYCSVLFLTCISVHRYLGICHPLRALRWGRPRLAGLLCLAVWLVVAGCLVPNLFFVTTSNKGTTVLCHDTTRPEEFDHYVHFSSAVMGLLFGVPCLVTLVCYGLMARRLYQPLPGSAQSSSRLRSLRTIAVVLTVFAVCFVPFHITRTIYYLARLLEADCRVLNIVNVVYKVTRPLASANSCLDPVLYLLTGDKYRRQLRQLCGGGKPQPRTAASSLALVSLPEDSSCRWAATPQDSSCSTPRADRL
Chain of P2Y purinoceptor 1 (Meleagris gallopavo) (P49652 whole entry): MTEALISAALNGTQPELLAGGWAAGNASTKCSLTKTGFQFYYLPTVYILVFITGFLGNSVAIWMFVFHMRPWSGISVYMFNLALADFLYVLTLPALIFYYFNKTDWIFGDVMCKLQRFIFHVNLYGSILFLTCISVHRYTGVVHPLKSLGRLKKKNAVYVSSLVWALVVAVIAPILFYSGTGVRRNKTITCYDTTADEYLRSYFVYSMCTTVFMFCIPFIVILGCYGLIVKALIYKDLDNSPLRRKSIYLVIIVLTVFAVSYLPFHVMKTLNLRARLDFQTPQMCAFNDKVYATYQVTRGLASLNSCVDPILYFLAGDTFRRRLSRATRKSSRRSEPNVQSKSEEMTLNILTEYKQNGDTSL

| Activity [1] | Activity (P2Y purinoceptor 2 [2]) | Activity (P2Y purinoceptor 4) | Activity [3] | Activity [4] | Ratio EC50 [5] | Stability [6] | Stability [7] | Stability [8] | Stability [9] | Activity [10] | Activity (P2Y purinoceptor 2 [11]) | Compound |
| --- | --- | --- | --- | --- | --- | --- | --- | --- | --- | --- | --- | --- |
| inactive | inactive | inactive | inactive | Active |  |  |  |  |  |  |  | BP(=O)(OP(=O)(O)OC[C@H]1O[C@@H](n2cnc3c(N)ncnc32)[C@H](O)[C@@H]1O)OP(=O)(O)OP(=O)(O)OC[C@H]1O[C@@H](n2cnc3c(N)ncnc32)[C@H](O)[C@@H]1O.CCCCN(CCCC)CCCC.CCCCN(CCCC)CCCC.CCCCN(CCCC)CCCC.CCCCN(CCCC)CCCC (stereo in doubt; 6B) |
|  |  |  |  |  | 42 |  |  |  |  |  |  | BP(=O)(OP(=O)(O)OC[C@H]1O[C@@H](n2cnc3c(N)ncnc32)[C@H](O)[C@@H]1O)OP(=O)(O)OP(=O)(O)OC[C@H]1O[C@@H](n2ccc(=O)[nH]c2=O)[C@H](O)[C@@H]1O.CCCCN(CCCC)CCCC.CCCCN(CCCC)CCCC.CCCCN(CCCC)CCCC.CCCCN(CCCC)CCCC (mixture of isomers) |
| inactive | inactive | inactive | inactive | Active |  |  |  |  |  |  |  | BP(=O)(OP(=O)(O)OC[C@H]1O[C@@H](n2cnc3c(N)ncnc32)[C@H](O)[C@@H]1O)OP(=O)(O)OP(=O)(O)OC[C@H]1O[C@@H](n2cnc3c(N)ncnc32)[C@H](O)[C@@H]1O.CCCCN(CCCC)CCCC.CCCCN(CCCC)CCCC.CCCCN(CCCC)CCCC.CCCCN(CCCC)CCCC (stereo in doubt; 6A) |
|  |  |  |  |  |  | Stable | Stable | Stable | Stable |  |  | BP(=O)(OP(=O)(O)OC[C@H]1O[C@@H](n2cnc3c(N)ncnc32)[C@H](O)[C@@H]1O)OP(=O)(O)OC[C@H]1O[C@@H](n2cnc3c(N)ncnc32)[C@H](O)[C@@H]1O.CCCCN(CCCC)CCCC.CCCCN(CCCC)CCCC.CCCCN(CCCC)CCCC |
| inactive | inactive | inactive | inactive |  |  |  |  |  |  | Active | Active | BP(=O)(OP(=O)(O)OC[C@H]1O[C@@H](n2ccc(=O)[nH]c2=O)[C@H](O)[C@@H]1O)OP(=O)(O)OP(=O)(O)OC[C@H]1O[C@@H](n2ccc(=O)[nH]c2=O)[C@H](O)[C@@H]1O.CCCCN(CCCC)CCCC.CCCCN(CCCC)CCCC.CCCCN(CCCC)CCCC.CCCCN(CCCC)CCCC (stereo in doubt; 7A) |
